Assay outcomes (PubChem)
Mcl1-Bid inh: Mcl-1/Bid interaction inhibition. 220,000 tested, 0.97% active. inhibition, % at 21.7 µM. TR-FRET Mcl-1/Bid-Dy647 peptide binding, 1536-well;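 active = compounds that cut the binding signal by more than half at the single screening dose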;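 also: His-tagged Mcl-1 with europium anti-His antibody binding Bid BH3 peptide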
Target sequence (Q07820 whole entry, looked up): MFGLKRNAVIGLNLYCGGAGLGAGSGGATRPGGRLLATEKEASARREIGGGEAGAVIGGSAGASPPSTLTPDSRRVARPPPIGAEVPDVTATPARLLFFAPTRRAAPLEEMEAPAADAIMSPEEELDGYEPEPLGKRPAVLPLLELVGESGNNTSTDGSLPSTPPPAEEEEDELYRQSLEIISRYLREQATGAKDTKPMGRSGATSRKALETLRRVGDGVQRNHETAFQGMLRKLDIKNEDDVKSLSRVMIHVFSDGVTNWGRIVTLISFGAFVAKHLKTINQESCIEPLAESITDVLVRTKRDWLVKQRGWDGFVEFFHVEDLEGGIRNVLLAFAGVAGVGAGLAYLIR
Mcl-1 Bim block: disrupts Bim peptide binding to human Mcl-1 | Q07820 | inhibition, % at 10 µM | Bead-based flow cytometry, Bim peptide-Mcl-1 binding | 190,000 tested, 0.1% active; in the data active = inhibition above about 40%
14-3-3 Bad PPI: disrupts binding of bovine 14-3-3 zeta to phospho-Bad peptide; TR-FRET 14-3-3zeta/Dy647-pBad peptide displacement, 1 h; inhibition, % at 21.7 µM; 220,000 tested, 0.71% active;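 active = inhibition above about 70%, limit read from the data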
Target sequence (P63103 whole entry, looked up): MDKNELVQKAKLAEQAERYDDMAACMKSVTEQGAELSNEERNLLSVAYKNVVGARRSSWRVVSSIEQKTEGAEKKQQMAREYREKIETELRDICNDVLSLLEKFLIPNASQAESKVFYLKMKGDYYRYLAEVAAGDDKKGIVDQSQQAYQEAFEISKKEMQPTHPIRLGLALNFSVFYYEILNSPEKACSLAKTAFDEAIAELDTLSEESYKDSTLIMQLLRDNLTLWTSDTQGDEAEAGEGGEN
Hck-Nef inh: inhibitors of human Hck kinase activated by Nef; P08631; Recombinant Hck-YEEI plus Nef, Z-Lyte FRET kinase assay; inhibition, % at 20 µM; 220,000 tested, 0.68% active;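 active = Hck-Nef kinase inhibition above about 50%, limit read from the data; inactive = inhibition below that limit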
Mcl1-Noxa inh: disrupts binding of human Mcl-1 to Noxa peptide; Q07820; TR-FRET Mcl-1/Noxa peptide binding, 2 h; inhibition, % at 21.7 µM; 220,000 tested, 1.5% active; AID 1022;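 active = compounds that cut the protein-peptide binding signal by more than 50% relative to plate controls in a single-dose test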;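 also: His-tagged Mcl-1 with rhodamine Noxa BH3 peptide and terbium anti-His antibody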
Calb biofilm kill: mixtures killing C. albicans biofilm; C. albicans biofilm persisters + clotrimazole, fluorescence viability; primary screen in compound mixtures of four per well; inhibition, % at 7.6 µM; 120,000 tested, 0.02% active; AID 1242;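 active = inhibition above 30.3% in the primary screen of four-compound pools, then above 30% when the compound was retested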;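 also: compounds exposed to preformed 24 h biofilms for 48 h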
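Probe or stimulus – Clotrimazole 50 µg/mL co-treatment · System – C. albicans biofilms · Schedule – 24 h biofilm formation, then 48 h compound exposure, 37 °C · Evaluation – percent inhibition of biofilm viability · Technique – 2-h Alamar Blue fluorescence, 535/590 nm excitation/emission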
Large screens that a line does not name were inactive; ! = not confirmed by another sample; [ ] = remark or other dose. In the library only some 3.2% were active in any assay of this set; here they are far more common.

Cc1ccccc1NC(=O)Cn1c(O)c(N=NC(=O)c2ccccc2O)c2ccccc21	Mcl1-Bid inh 66, 14-3-3 Bad PPI 92[fluorescence artefact?]
COc1ccc(/C=N/NC(=O)c2nn(-c3ccc(Cl)cc3)c(=O)c3c(N)scc23)cc1	Mcl1-Noxa inh 57 (no result: Calb biofilm kill)
COc1cc([N+](=O)[O-])c2ncsc2c1	none
Oc1ccccc1C(Nc1nccs1)c1ccc2cccnc2c1O (stereo not drawn)	none (no result: Mcl-1 Bim block)
CC(C)C(c1nnnn1C1CCCCC1)N1CCOCC1 (stereo not drawn)	none (no result: Calb biofilm kill)
Cc1noc(C)c1COc1ccc(C(=O)Nc2cccnc2)cc1	14-3-3 Bad PPI 79, Mcl1-Noxa inh 53
COc1cc2ncnc(NCc3ccccc3)c2cc1OC	none (no result: Calb biofilm kill)
CC(=O)N1C(C)(C)CC(=NOC(=O)c2ccccc2)CC1(C)C	14-3-3 Bad PPI 92
O=C1N=c2ccc(Br)cc2=C1c1sc(=S)n(NS(=O)(=O)c2ccccc2)c1O	Mcl1-Bid inh 52.0, Mcl1-Noxa inh 83.1
CCCCCCC(=O)Nc1ccc(C(=O)N2CCCC2)cc1	none (no result: Calb biofilm kill)
O=C(C1COc2ccccc2O1)N1CCc2ccccc21 (stereo not drawn)	none (no result: Calb biofilm kill)
COc1ccc(CN(CCCN2CCOCC2)C(=O)Nc2ccccc2)cc1OC	none (no result: Calb biofilm kill)
N#Cc1c(NC(=S)NC(=O)c2ccccc2)sc2c1CCC2	none
COc1cc(Cl)cc(NC(=O)CCN2CCN(C)CC2)c1	14-3-3 Bad PPI 76.5 (no result: Calb biofilm kill)
CC1(C)OC(C)(C)/C(=C/Nc2ccc(O)cc2)C1=O	Mcl1-Noxa inh 57.0
CN(C)c1ccc(NS(=O)(=O)c2cccc(Cl)c2)cc1	Mcl1-Noxa inh 83.9
CC1(C)CC(=O)C(N=Nc2cc(Cl)c(Cl)c(Cl)c2)=C(O)C1	Mcl-1 Bim block 42.0 (no result: Calb biofilm kill)
CCOC(=O)c1c(NS(=O)(=O)c2ccc(Br)cc2)sc2c1CCC2	Mcl1-Noxa inh 51.3
CCOC(=O)C1(CCOc2ccccc2)CCN(Cc2ccc(-n3cccn3)cc2)CC1	none
COc1cc(OC)nc(Oc2ccccc2C(=O)Oc2cccc(C)c2)n1	Mcl1-Bid inh 53 (no result: Calb biofilm kill)
CCOC(=O)c1nnn(-c2nonc2N)c1CSc1ccccc1	Mcl1-Bid inh 52 (no result: Calb biofilm kill)
Cc1ccccc1Nc1nc(-c2sc(NC(=O)c3cccc(Cl)c3)nc2C)cs1	none (no result: Calb biofilm kill)
COc1ccc(CN(CCN2CCOCC2)C(=O)c2c(F)cccc2F)cc1OC	14-3-3 Bad PPI 80.0 (no result: Calb biofilm kill)
C=CCc1cc(Cl)ccc1OCCOCCNC(C)(C)C	none
Cc1ccc(NC(=O)c2cc(N3C(=O)C=CC3=O)ccc2Cl)cc1C	Mcl1-Noxa inh 77.3
COc1ccc2nc(NC(=O)Nc3cccc4ccccc34)sc2c1	Mcl1-Noxa inh 75
O=S(=O)(N1CCCCC1)N1CCN(c2cc(Cl)ccc2Cl)CC1	none
CC(=O)C1=C(O)C(=O)N(c2cccnc2)C1c1ccc(Cl)cc1 (stereo not drawn)	14-3-3 Bad PPI 83 (no result: Calb biofilm kill)
CC(C)(C)C1=CC(=O)C(=O)C(C(C)(C)C)=C1	Hck-Nef inh 55.7, Mcl1-Noxa inh 63.3
CC(OC(=O)c1ccncc1)C(=O)Nc1ccc([N+](=O)[O-])cc1Cl (stereo not drawn)	none
CCOc1ccc(C(=O)Nc2nnc(NC(=S)Nc3ccccc3)s2)cc1	Mcl-1 Bim block 64.0
COc1cc(NC(=O)CSc2nccc(C)n2)c(C)cc1[N+](=O)[O-]	Mcl1-Noxa inh 57
CCOC(=O)c1ccc(NC(=O)COc2ccc(S(=O)(=O)NC(C)CC)cc2)cc1 (stereo not drawn)	none (no result: Calb biofilm kill)
O=C(Cn1cc2c(n1)CCCC2)NCCCN1CCN(c2ccccc2F)CC1	none (no result: Calb biofilm kill)
O=C(/C(=N/N=C/c1ccc(O)c(O)c1)c1ccccc1)c1ccccc1	Mcl1-Noxa inh 50.5
COc1cc(C(=O)Oc2cccc(C)c2)cc(OC)c1OC	none (no result: Calb biofilm kill)
CC(=O)Nc1ccc(NC(=O)CC2Nc3cccc4cccc(c34)NC2=O)cc1 (stereo not drawn)	none (no result: 14-3-3 Bad PPI, Calb biofilm kill)
CCOC(=O)C1=C(O)/C(=C\c2cc(C)n(-c3ccc(F)cc3)c2C)N=C1C	none
O=[N+]([O-])c1ccccc1N/N=C\c1ccccc1Cl	none (no result: Calb biofilm kill)
Cc1cc(=O)oc2c(CN(C)Cc3ccccc3)c(O)ccc12	Hck-Nef inh 58 (not shown: Calb biofilm kill)
CCOc1ccc(NC(=O)C2Cc3ccccc3CN2S(=O)(=O)CC)cc1 (stereo not drawn)	none
OCC1(CCOc2ccccc2)CCN(CCCn2cccn2)CC1	none
O=C(c1cc(Cl)cc(Cl)c1)N1CCN(c2cc(C(F)(F)F)nc3ccccc23)CC1	none (no result: Mcl-1 Bim block)
CC1CCC(C(C)C)C(OCC(O)CN2CCOCC2)C1 (stereo not drawn)	none (no result: Calb biofilm kill)
Cc1ccc(NC(=O)CSc2ncc3ccccn23)cc1	none
O=c1oc2ccccc2cc1-c1nc2c(s1)CCc1ccccc1-2	none
COc1ccc2[nH]c3c4c(ccc3c2c1)C(=O)C=CC4=O	Mcl1-Bid inh 82, Mcl1-Noxa inh 98 (no result: Mcl-1 Bim block)
CCCCN(CC)CCNC(=O)c1cc2c(C)nc3ccccc3c2o1	Mcl1-Noxa inh 71 (no result: Calb biofilm kill)
COC(=O)c1ccccc1S(=O)(=O)N1CCn2cccc2C1C (stereo not drawn)	Mcl1-Bid inh 69.3
Cc1ccc(NC(=O)c2ccc(-n3cccn3)c([N+](=O)[O-])c2)cc1	none (no result: Calb biofilm kill)
Cc1ccc(OCCCCn2cnc3ccccc32)c(C)c1	Mcl1-Bid inh 54.4 (no result: Calb biofilm kill)
CCCOc1ccc(C(=O)NCCC(=O)NCCCC(=O)OCC)cc1	none (no result: Mcl1-Noxa inh, Calb biofilm kill)
CC(Nc1nc(N2CCNCC2)nc2ccccc12)c1ccccc1 (stereo not drawn)	none
CCc1ccc(NC(=O)Cn2nc(C(F)(F)F)c3c2CCC3)cc1	Mcl1-Bid inh 54.1 (no result: Calb biofilm kill)
O=C(/C=C/c1cccs1)Nc1scc(-c2ccccc2)c1C(=O)O	Mcl1-Bid inh 93.2, 14-3-3 Bad PPI 92.1
Cc1noc(C)c1S(=O)(=O)Nc1ccc(C(=O)NC2CCCCCC2)cc1	none (no result: Calb biofilm kill)
CCOC(=O)C(C(C)=O)c1c(Br)c(O)c(O)c2c(C(=O)c3ccc(C)cc3)coc12 (stereo not drawn)	Mcl1-Noxa inh 68
COc1cc2ncnc(NCc3cccc(Cl)c3)c2cc1OC	Hck-Nef inh 65
CCOC(=O)c1ccc(NC(=O)CC2S/C(=N/N=C/c3c[nH]c4ccccc34)NC2=O)cc1 (stereo not drawn)	Mcl1-Bid inh 62.5, Mcl1-Noxa inh 61.2 (no result: Mcl-1 Bim block)
N=C1/C(=C/c2cccn2-c2ccc([N+](=O)[O-])cc2)C(=O)N=C2SC=CN12	Mcl1-Noxa inh 61
N#Cc1c(/N=C/c2ccco2)oc(-c2ccccc2)c1-c1ccccc1	14-3-3 Bad PPI 93[fluorescence artefact?] (no result: Calb biofilm kill)
